Assay results as given in ChEMBL document CHEMBL4680221, “Discovery of pyrazole derivatives as cellular active inhibitors of histone lysine specific demethylase 5B (KDM5B/JARID1B)” (Eur J Med Chem, 2020).
Calls of active or inactive are those of the source. No cut-off for these calls is given here.

How the values were obtained:
[1] = molecular target: T1, Lysine-specific demethylase 6B (Homo sapiens, UniProt O15054); test: Inhibition of KDM6B (unknown origin)
[2] = molecular target: T2, Lysine-specific demethylase 5C (Homo sapiens, UniProt P41229); test: Inhibition of KDM5C (unknown origin) at 0.25 uM relative to control
T2 sequence (P41229 whole entry): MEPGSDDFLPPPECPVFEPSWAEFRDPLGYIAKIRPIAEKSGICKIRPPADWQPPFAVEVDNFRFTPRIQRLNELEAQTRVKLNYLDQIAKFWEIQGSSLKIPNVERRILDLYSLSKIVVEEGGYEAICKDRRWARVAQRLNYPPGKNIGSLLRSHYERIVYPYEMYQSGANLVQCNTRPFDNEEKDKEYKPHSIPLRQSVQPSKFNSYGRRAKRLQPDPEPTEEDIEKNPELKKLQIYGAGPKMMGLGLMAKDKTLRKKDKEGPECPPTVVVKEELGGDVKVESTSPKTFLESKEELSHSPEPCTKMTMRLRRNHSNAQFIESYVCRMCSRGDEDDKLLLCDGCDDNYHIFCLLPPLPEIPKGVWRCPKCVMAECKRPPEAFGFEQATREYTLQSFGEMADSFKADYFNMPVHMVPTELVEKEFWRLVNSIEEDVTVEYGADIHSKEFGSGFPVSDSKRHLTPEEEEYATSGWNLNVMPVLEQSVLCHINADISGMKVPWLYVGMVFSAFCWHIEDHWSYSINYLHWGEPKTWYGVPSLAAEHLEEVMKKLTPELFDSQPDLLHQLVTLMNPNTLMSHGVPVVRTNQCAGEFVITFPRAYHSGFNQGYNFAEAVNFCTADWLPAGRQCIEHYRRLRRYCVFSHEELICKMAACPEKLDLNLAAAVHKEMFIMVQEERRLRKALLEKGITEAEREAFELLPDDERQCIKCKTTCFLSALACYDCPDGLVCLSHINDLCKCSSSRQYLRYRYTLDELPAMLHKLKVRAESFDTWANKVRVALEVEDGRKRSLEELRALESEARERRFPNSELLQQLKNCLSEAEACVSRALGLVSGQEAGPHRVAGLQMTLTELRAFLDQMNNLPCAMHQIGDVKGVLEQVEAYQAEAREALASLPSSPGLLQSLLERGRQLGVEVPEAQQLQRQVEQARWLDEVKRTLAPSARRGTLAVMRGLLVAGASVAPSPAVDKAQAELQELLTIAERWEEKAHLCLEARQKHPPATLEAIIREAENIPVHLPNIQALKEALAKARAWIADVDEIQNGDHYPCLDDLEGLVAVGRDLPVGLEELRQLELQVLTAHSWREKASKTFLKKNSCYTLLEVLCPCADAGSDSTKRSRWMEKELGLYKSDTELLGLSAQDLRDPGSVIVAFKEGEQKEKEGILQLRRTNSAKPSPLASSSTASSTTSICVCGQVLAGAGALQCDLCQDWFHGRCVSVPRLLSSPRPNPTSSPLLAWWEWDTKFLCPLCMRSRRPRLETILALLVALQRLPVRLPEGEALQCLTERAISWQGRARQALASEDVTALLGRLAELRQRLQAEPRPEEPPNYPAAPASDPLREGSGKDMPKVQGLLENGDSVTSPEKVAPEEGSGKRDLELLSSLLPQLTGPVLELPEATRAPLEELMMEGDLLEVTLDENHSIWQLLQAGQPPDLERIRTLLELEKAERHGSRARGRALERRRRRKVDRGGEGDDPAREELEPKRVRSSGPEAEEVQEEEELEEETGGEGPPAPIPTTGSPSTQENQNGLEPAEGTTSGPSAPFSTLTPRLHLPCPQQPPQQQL

[3] = molecular target: Lysine-specific demethylase 5A (Homo sapiens, UniProt P29375); test: Inhibition of KDM5A (unknown origin) at 0.25 uM relative to control
[4] = molecular target: T3, Lysine-specific demethylase 4C (Homo sapiens) (UniProt Q9H3R0); test: Inhibition of KDM4C (unknown origin) at 0.25 uM relative to control
T3 sequence (whole entry): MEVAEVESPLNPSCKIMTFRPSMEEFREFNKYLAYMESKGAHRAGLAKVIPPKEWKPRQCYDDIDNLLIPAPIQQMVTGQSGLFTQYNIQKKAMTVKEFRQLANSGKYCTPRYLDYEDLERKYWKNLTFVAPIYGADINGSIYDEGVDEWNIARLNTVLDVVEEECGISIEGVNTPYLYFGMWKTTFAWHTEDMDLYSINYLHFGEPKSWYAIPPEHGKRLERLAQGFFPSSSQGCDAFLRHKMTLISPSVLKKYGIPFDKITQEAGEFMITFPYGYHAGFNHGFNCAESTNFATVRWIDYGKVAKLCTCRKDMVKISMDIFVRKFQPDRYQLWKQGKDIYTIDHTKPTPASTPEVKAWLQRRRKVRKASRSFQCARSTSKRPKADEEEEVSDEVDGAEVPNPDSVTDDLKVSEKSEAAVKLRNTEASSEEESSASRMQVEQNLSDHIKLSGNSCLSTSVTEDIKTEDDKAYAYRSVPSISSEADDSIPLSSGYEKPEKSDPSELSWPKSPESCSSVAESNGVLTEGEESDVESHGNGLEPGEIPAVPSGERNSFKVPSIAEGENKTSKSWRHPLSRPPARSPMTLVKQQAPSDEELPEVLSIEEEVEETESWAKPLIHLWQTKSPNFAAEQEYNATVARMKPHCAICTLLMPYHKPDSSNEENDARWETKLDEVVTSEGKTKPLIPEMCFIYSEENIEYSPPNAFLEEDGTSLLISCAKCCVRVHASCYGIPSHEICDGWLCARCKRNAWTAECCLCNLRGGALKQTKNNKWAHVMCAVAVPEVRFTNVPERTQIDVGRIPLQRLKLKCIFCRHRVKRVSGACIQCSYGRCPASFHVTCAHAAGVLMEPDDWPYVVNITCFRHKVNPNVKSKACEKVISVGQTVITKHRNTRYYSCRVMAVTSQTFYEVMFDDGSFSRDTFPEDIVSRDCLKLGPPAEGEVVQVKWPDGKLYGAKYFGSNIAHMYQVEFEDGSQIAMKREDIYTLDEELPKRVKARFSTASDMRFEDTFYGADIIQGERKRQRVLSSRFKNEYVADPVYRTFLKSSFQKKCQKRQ

[5] = molecular target: Lysine-specific demethylase 5B (Homo sapiens, UniProt Q9UGL1); test: Inhibition of KDM5B in human MKN-45 cells assessed as protein stabilization measured after 1 hr by cellular thermal shift assay; format: cell-based
Lysine-specific demethylase 5B, sequence (Q9UGL1 whole entry): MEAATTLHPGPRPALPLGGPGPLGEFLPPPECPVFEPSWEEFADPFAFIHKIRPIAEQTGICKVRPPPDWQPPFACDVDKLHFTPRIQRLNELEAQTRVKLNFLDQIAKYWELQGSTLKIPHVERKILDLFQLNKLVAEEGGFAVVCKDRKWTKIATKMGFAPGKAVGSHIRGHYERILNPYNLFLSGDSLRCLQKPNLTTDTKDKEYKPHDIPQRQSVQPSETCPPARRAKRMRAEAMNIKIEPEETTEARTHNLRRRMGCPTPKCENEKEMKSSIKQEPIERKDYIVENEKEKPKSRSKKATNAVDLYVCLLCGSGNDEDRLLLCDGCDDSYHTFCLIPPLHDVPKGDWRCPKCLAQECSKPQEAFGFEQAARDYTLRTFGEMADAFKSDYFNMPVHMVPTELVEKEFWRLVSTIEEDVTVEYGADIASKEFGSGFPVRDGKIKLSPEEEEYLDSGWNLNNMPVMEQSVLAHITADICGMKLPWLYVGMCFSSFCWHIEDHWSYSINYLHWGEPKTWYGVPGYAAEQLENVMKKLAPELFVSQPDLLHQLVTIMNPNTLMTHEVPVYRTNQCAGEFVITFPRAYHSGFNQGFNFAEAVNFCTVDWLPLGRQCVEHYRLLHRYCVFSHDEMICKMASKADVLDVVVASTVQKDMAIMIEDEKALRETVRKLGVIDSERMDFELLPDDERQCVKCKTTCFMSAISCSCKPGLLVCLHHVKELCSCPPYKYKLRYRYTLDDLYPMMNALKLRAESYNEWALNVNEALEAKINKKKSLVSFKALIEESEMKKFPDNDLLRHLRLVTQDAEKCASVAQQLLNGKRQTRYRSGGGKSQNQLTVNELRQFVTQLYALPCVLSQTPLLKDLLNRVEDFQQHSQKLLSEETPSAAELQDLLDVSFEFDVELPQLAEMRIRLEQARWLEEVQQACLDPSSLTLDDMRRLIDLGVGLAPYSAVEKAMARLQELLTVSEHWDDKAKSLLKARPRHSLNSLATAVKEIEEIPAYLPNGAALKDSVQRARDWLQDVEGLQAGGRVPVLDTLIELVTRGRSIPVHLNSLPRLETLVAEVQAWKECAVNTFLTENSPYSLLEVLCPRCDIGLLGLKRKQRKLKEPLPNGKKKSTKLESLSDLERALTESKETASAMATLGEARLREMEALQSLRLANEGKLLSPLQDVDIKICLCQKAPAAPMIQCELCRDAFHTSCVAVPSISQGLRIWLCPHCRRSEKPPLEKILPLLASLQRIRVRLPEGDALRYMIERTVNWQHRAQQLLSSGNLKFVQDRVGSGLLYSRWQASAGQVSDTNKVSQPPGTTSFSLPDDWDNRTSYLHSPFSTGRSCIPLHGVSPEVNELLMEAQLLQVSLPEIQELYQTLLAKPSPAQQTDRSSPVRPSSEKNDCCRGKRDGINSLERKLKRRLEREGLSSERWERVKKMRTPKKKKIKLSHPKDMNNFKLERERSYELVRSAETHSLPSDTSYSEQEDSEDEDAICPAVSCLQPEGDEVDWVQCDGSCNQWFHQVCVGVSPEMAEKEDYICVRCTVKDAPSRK
In short: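 MKN45 cells (5×10^5) were treated with compound or DMSO for 1 h, washed in PBS and resuspended in PBS with protease inhibitors. Cells were heated at 46 °C for 3 min, then freeze-thawed three times in liquid nitrogen. KDM5B in the supernatant was measured by western blot with GAPDH control. Repeated three times.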

[6] = molecular target: T1, Lysine-specific demethylase 6B; test: Inhibition of KDM6B (unknown origin) at 1 uM relative to control
[7] = molecular target: T2, Lysine-specific demethylase 5C; test: Inhibition of KDM5C (unknown origin)
MKN-45 [8] = test: Antiproliferative activity against human MKN-45 cells assessed as reduction in cell proliferation measured after 6 days by MTS assay; format: functional, cell-based; details: MKN-45, 144 h
In short: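 MKN45 cells were seeded at 3×10^3 cells per well and treated for 4 or 6 days, as indicated. Proliferation was read by MTS assay and IC50 derived. Three independent experiments, mean ± SD.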

MKN-45 [9] = test: Inhibition of colony formation in human MKN-45 cells measured after 10 days by crystal violet staining based microscopic analysis; format: functional, cell-based; details: time 10.0 day
In short: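 1000 MKN45 cells were seeded in 6-well plates and treated. The medium was then replaced and cells were cultured another 10 days. Colonies were fixed with cold methanol, stained with crystal violet and photographed under a microscope.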

T1 sequence (O15054 whole entry): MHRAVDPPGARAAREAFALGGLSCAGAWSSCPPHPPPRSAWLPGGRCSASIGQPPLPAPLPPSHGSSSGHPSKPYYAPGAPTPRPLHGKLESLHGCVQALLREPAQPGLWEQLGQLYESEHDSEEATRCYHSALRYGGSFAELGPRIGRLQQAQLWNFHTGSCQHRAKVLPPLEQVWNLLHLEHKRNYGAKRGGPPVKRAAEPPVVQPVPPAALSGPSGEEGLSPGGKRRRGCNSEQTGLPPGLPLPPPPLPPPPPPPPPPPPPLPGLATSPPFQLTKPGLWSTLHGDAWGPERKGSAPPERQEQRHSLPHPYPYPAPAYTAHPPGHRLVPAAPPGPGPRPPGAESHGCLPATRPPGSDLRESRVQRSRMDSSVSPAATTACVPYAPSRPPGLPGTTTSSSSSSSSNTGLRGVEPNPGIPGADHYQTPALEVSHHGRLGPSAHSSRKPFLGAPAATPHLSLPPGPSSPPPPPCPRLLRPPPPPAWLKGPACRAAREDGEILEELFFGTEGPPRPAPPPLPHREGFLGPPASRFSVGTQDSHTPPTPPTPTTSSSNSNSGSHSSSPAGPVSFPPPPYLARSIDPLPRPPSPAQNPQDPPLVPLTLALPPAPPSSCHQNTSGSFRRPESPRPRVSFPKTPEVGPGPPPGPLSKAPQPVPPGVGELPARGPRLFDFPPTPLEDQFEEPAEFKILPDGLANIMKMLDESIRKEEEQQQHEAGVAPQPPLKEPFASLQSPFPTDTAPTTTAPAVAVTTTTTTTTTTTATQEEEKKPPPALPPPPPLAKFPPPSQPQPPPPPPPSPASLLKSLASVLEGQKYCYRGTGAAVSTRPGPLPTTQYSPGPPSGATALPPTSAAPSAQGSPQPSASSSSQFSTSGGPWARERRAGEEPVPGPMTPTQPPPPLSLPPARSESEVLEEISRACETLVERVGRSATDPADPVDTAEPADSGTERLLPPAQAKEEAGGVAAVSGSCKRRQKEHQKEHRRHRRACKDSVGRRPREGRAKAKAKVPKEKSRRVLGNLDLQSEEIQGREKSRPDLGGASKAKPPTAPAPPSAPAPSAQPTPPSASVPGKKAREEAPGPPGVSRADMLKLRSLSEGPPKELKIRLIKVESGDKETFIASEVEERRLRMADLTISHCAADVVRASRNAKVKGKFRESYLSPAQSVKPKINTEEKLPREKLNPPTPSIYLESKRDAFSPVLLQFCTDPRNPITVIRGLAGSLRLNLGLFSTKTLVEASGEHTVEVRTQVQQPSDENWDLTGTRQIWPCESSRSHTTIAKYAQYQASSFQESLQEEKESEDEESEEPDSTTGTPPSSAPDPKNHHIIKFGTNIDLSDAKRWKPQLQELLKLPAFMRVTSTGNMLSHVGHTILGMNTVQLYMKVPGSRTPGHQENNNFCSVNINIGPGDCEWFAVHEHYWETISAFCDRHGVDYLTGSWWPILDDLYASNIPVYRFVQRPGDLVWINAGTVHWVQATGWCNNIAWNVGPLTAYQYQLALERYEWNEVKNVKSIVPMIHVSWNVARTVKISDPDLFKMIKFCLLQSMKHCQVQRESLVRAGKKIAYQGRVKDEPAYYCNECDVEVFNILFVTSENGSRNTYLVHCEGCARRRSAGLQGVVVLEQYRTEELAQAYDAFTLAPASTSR

IC50 [1]: > 1000 nM
inhibition [2]: 62.1%
inhibition [3]: 62.4%
inhibition [4]: 39.4%
inhibition [5]: Dose-dependent effect
inhibition [6]: 19.6%
IC50 [7]: 24.8 nM
IC50 (MKN-45 [8]): 20.6 µM
Compound: COc1ccc(-n2cc(C(=O)NCC(C)(C)N3CCOCC3)c(-c3ccccc3)n2)cc1
inhibition (MKN-45 [9]): Active
